ChEMBL document CHEMBL4152203, “Antiproliferative hydrogen sulfide releasing evodiamine derivatives and their apoptosis inducing properties” (Eur J Med Chem, 2018)

Columns and labels:
Bel-7402 = test: Antiproliferative activity against human Bel7402 cells after 72 hrs by MTT assay; format: functional, cell-based; conditions: Bel-7402, 72 h
Method in brief: (§1)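 Cells seeded and pre-incubated 24 h at 37 °C, 5% CO2, then exposed to compounds for 72 h. MTT (5 mg/mL stock) added for 4 h, formazan dissolved in DMSO for 10 min at room temperature, absorbance read at 570 nm. 0.1% DMSO as negative and 5-FU as positive reference. IC50 derived from inhibition ratios; mean ± SD of three independent experiments.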

MCF7 = test: Antiproliferative activity against human MCF7 cells after 72 hrs by MTT assay; format: functional, cell-based; conditions: MCF7, 72 h; method in brief: as §1
SGC-7901 = test: Antiproliferative activity against human SGC7901 cells after 72 hrs by MTT assay; format: functional, cell-based; conditions: SGC-7901, 72 h; method in brief: as §1
Caco-2 = test: Antiproliferative activity against human Caco2 cells after 72 hrs by MTT assay; format: functional, cell-based; conditions: Caco-2, 72 h; method in brief: as §1
HL-60 = test: Antiproliferative activity against human HL60 cells after 72 hrs by MTT assay; format: functional, cell-based; conditions: HL-60, 72 h; method in brief: as §1
PBMC = test: Antiproliferative activity against human PBMC cells after 72 hrs by MTT assay; format: cell-based; method in brief: as §1

Structure (SMILES) | IC50 (Bel-7402) | IC50 (MCF7) | IC50 (SGC-7901) | IC50 (Caco-2) | IC50 (HL-60) | IC50 (PBMC)
CN1c2ccccc2C(=O)N2CCc3c(n(CCCCCCOC(=O)CCCCC4CCSS4)c4ccccc34)C21 (stereo not drawn) | 22.1 µM | 28 µM | 35.7 µM | 4.88 µM | 3.49 µM | > 100 µM
CN1c2ccccc2C(=O)N2CCc3c(n(CCCC(=O)OCCCOc4ccc(-c5cc(=S)ss5)cc4)c4ccccc34)C21 (stereo not drawn) | > 50 µM | > 50 µM | > 50 µM | 2.81 µM | 1.04 µM | > 100 µM
CN1c2ccccc2C(=O)N2CCc3c(n(CCCC(=O)OCCCCOc4ccc(-c5cc(=S)ss5)cc4)c4ccccc34)C21 (stereo not drawn) | 45 µM | 29.1 µM | > 50 µM | 3.87 µM | 0.7 µM | > 100 µM
O=c1[nH]cc(F)c(=O)[nH]1 [FLUOROURACIL] | 19 µM | 26.9 µM | 19.8 µM | 38.8 µM | 3.46 µM | –
CN1c2ccccc2C(=O)N2CCc3c(n(CCCOC(=O)CCCCC4CCSS4)c4ccccc34)C21 (stereo not drawn) | > 50 µM | 39.7 µM | > 50 µM | 2.84 µM | 2.09 µM | > 100 µM
CN1c2ccccc2C(=O)N2CCc3c(n(CC(=O)OCCCOc4ccc(-c5cc(=S)ss5)cc4)c4ccccc34)C21 (stereo not drawn) | 34.2 µM | 27.9 µM | 24.7 µM | 5.1 µM | 2.74 µM | > 100 µM
CN1c2ccccc2C(=O)N2CCc3c(n(CC(=O)Oc4ccc(-c5cc(=S)ss5)cc4)c4ccccc34)C21 (stereo not drawn) | 25.8 µM | 47.5 µM | 26.8 µM | 22.9 µM | > 50 µM | > 100 µM
CN1c2ccccc2C(=O)N2CCc3c(n(CCCCC(=O)OCCOc4ccc(-c5cc(=S)ss5)cc4)c4ccccc34)C21 (stereo not drawn) | 41.4 µM | 29.7 µM | 43.6 µM | 4.22 µM | 2.09 µM | > 100 µM
CN1c2ccccc2C(=O)N2CCc3c(n(CCCC(=O)Oc4ccc(-c5cc(=S)ss5)cc4)c4ccccc34)C21 (stereo not drawn) | > 50 µM | > 50 µM | > 50 µM | 4.08 µM | 14.1 µM | > 100 µM
CN1c2ccccc2C(=O)N2CCc3c([nH]c4ccccc34)C21 (stereo not drawn) | 1.19 µM | 28.5 µM | 6.93 µM | 2.73 µM | 1.36 µM | 21 µM
CN1c2ccccc2C(=O)N2CCc3c(n(CCCCC(=O)Oc4ccc(-c5cc(=S)ss5)cc4)c4ccccc34)C21 (stereo not drawn) | > 50 µM | 48.7 µM | 30.2 µM | 38.1 µM | > 50 µM | > 100 µM
CN1c2ccccc2C(=O)N2CCc3c(n(CCCC(=O)OCCOc4ccc(-c5cc(=S)ss5)cc4)c4ccccc34)C21 (stereo not drawn) | 45.2 µM | 40.2 µM | 47.4 µM | 4.18 µM | 1.03 µM | > 100 µM
O=C(O)CCCCC1CCSS1 (stereo not drawn) [LIPOIC ACID, ALPHA] | > 50 µM | > 50 µM | > 50 µM | 14.3 µM | 16.4 µM | > 100 µM
CN1c2ccccc2C(=O)N2CCc3c(n(CCCCC(=O)OCCCOc4ccc(-c5cc(=S)ss5)cc4)c4ccccc34)C21 (stereo not drawn) | 30.5 µM | > 50 µM | > 50 µM | 3.05 µM | 0.99 µM | > 100 µM
Oc1ccc(-c2cc(=S)ss2)cc1 | > 50 µM | > 50 µM | > 50 µM | 35.5 µM | 25.9 µM | > 100 µM
CN1c2ccccc2C(=O)N2CCc3c(n(CC(=O)OCCCCOc4ccc(-c5cc(=S)ss5)cc4)c4ccccc34)C21 (stereo not drawn) | > 50 µM | > 50 µM | > 50 µM | 4.34 µM | 0.83 µM | > 100 µM
CN1c2ccccc2C(=O)N2CCc3c(n(CCOC(=O)CCCCC4CCSS4)c4ccccc34)C21 (stereo not drawn) | 20.5 µM | 9.47 µM | > 50 µM | 3.18 µM | 0.97 µM | > 100 µM
CN1c2ccccc2C(=O)N2CCc3c(n(CCCOCCCOC(=O)CCCCC4CCSS4)c4ccccc34)C21 (stereo not drawn) | > 50 µM | 22.4 µM | 31 µM | 5.14 µM | 9.38 µM | > 100 µM
CN1c2ccccc2C(=O)N2CCc3c(n(CC(=O)OCCOc4ccc(-c5cc(=S)ss5)cc4)c4ccccc34)C21 (stereo not drawn) | 26.8 µM | 38.4 µM | 32.9 µM | 6.35 µM | 1.92 µM | > 100 µM
